Experimental data from publication PMC5955795 (Antiviral research, 2018).
Structures can show the parent of a compound that is named as a salt. Where two headings read alike, the source gives them in different places.

Key:
[1] = design: species or system rhesus macaques; settings: rhesus monkey, in vivo, sc
[2] = assay type: in vivo, human
HIV-infected CD4 T cells = assay type: cell-based, human; settings: 1μg/ml drug, seven days, n=4
[3] = test system: R5X4 dual-tropic HIV-1 (strain 89.6); assay type: cell-based; settings: seven days, n=4
[4] = test system: R5X4 dual-tropic HIV-1 (strain 89.6); assay type: cell-based; settings: 0.1-1μg/ml TDF, seven days, n=6
[5] = test system: R5X4 dual-tropic HIV-1 (strain 89.6); assay type: cell-based; settings: 0.1-1μg/ml TDF, seven days, n=6; remark: listed apart in the source
[6] = test system: R5X4 dual-tropic HIV-1 (strain 89.6); assay type: cell-based; settings: 0.1-1μg/ml TDF, n=5
Procedure, shortened: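 Infected CD4 T cells (5×10^5; anti-CD3/IL2-activated, MOI 0.1) were placed in 0.4μm-pore transwells above mature adipocytes in adipocyte maintenance medium. Drug was added to the lower wells just before, with 100ng/ml IL-2, for 6-7 days. Read-out was supernatant p24 by ELISA, reported as percent change relative to untreated. Singlet wells; experiments repeated with different donor cells; mean±sem.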

[7] = test system: R5X4 dual-tropic HIV-1 (strain 89.6); assay type: cell-based; settings: 1μg/ml drug, seven days, n=3
Procedure, shortened: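 Anti-CD3 (1μg/ml plate-bound) plus IL2 (100ng/ml) stimulated CD4 T cells for 48 hrs at 37°C/5%CO2. Cells were infected at MOI 0.1 for 48 hrs with IL2, then 5×10^5 were seeded directly onto mature adipocytes differentiated from 5×10^4 preadipocytes/well. Co-culture ran seven days with IL-2 and drug. Read-out was intracellular p24 by flow cytometry (clone KC57) after viability dye; singlet wells per condition.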

[8] = direct contact co-culture with adipocytes

C[C@@H](Cn1cnc2c(N)ncnc21)OCP(=O)(O)OP(=O)(O)OP(=O)(O)O [TFV-DP]
intracellular concentration in PBMC [1]: 80-770 fmol/million cells
intracellular concentration in lysates of AT-SVF fractions [1]: undetectable
intracellular concentration in lysates of adipocyte fractions [1]: undetectable
concentration in serum ([2]; human, in vivo): 246 ng/mL
intracellular concentration in PBMC ([2]; human, in vivo): 633 fmol/million cells
intracellular concentration in tissues examined (tissue not specified) ([2]; human, in vivo): undetectable
intracellular concentration in subcutaneous AT-SVF cells ([2]; human, in vivo, sc): 724 fmol/million cells
intracellular concentration in subcutaneous adipocytes ([2]; human, in vivo, sc): 7 fmol/million cells

CC(C)OC(=O)[C@H](C)N[P@](=O)(CO[C@H](C)Cn1cnc2c(N)ncnc21)Oc1ccccc1 [TAF, tenofovir alafenamide]
CD69+p24+ expression (HIV-infected CD4 T cells; co-culture with adipocytes): 8-12%
CD69+p24+ expression (HIV-infected CD4 T cells; medium alone): < 2%
reduced HIV replication (intracellular p24) ([3]; 0.1-1μg/ml TAF, in the presence of adipocytes): 1-64%
reduced HIV replication (intracellular p24) ([3]; 0.1-1μg/ml TAF, medium alone): 40-98%

Nc1nc(NC2CC2)c2ncn([C@H]3C=C[C@@H](CO)C3)c2n1 [abacavir]
intracellular concentration in lymph node cells ([2]; Pt.06): undetectable
intracellular concentration in visceral adipocytes ([2]; Pt.06): undetectable

Nc1nc(=O)c2ncn([C@H]3C=C[C@@H](COP(=O)(O)OP(=O)(O)OP(=O)(O)O)C3)c2[nH]1 [CBV-TP]
intracellular concentration in tissues examined (tissue not specified) ([2]; human, in vivo): undetectable
intracellular concentration in visceral AT-SVF cells ([2]; human, in vivo): undetectable

CC(C)c1nc(CN(C)C(=O)N[C@H](C(=O)N[C@@H](Cc2ccccc2)C[C@H](O)[C@H](Cc2ccccc2)NC(=O)OCc2cncs2)C(C)C)cs1 [ritonavir]
intracellular concentration in tissues examined (tissue not specified) ([2]; Pt.07): undetectable

Cc1ccnc2c1NC(=O)c1cccnc1N2C1CC1 [nevirapine]
intracellular concentration in visceral adipocytes ([2]; Pt.06): 139 fmol/million cells

CC(C)OC(=O)OCOP(=O)(CO[C@H](C)Cn1cnc2c(N)ncnc21)OCOC(=O)OC(C)C [TDF, tenofovir disoproxil fumarate]
effect of preadipocytes on antiviral activity [4]: neither preadipocytes or Caco-2 cells significantly affected
CD69+p24+ expression (HIV-infected CD4 T cells; co-culture with adipocytes): 8-12%
CD69+p24+ expression (HIV-infected CD4 T cells; medium alone): < 2%
reduced HIV replication (intracellular p24) ([3]; 0.5-2μg/ml TDF, in the presence of adipocytes): 15-38%
reduced HIV replication (intracellular p24) ([3]; 0.5-2μg/ml TDF, medium alone): 60-95%
effect of Caco-2 cells on antiviral activity [5]: neither preadipocytes or Caco-2 cells significantly affected
reduced HIV replication (extracellular p24 by ELISA) ([6]; in the presence of adipocytes): 4-41%
reduced HIV replication (extracellular p24 by ELISA) ([6]; medium alone): 57-85%
HIV production (p24+) [7, 8]: 55-60%
HIV production (p24+) ([7]; medium alone): 15-16 % p24+

COC(=O)N[C@H](C(=O)N[C@@H](Cc1ccccc1)[C@@H](O)CN(Cc1ccc(-c2ccccn2)cc1)NC(=O)[C@@H](NC(=O)OC)C(C)(C)C)C(C)(C)C [atazanavir]
intracellular concentration in tissues examined (tissue not specified) ([2]; Pt.07): undetectable

C[C@@H]1CCO[C@H]2Cn3cc(C(=O)NCc4ccc(F)cc4F)c(=O)c(O)c3C(=O)N12 [dolutegravir]
intracellular concentration in visceral AT-SVF cells ([2]; Pt.01): undetectable
intracellular concentration in lymph node cells ([2]; Pt.03): 793 fmol/million cells
intracellular concentration in subcutaneous AT-SVF cells ([2]; Pt.03): 129 fmol/million cells
intracellular concentration in subcutaneous adipocytes ([2]; Pt.03): 151 fmol/million cells
intracellular concentration in lymph node cells ([2]; Pt.04): 749 fmol/million cells
intracellular concentration in subcutaneous AT-SVF cells ([2]; Pt.04): 1,439 fmol/million cells
intracellular concentration in subcutaneous adipocytes ([2]; Pt.04): 382 fmol/million cells
intracellular concentration in subcutaneous AT-SVF cells ([2]; Pt.07): 4 fmol/million cells
concentration in serum ([2]; Pt.08): 1,324 ng/ml
intracellular concentration in PBMC ([2]; Pt.08): 46 fmol/million cells
intracellular concentration in lymph node cells ([2]; Pt.08): 17 fmol/million cells
intracellular concentration in subcutaneous AT-SVF cells ([2]; Pt.08): 449 fmol/million cells
intracellular concentration in subcutaneous adipocytes ([2]; Pt.08): 363 fmol/million cells

C[C@H](Cn1cnc2c(N)ncnc21)OCP(=O)(O)O [tenofovir]
CD69+p24+ expression (HIV-infected CD4 T cells; co-culture with adipocytes): 8-12%
CD69+p24+ expression (HIV-infected CD4 T cells; medium alone): < 2%
reduced HIV replication (intracellular p24) ([3]; 1-5μg/ml tenofovir, in the presence of adipocytes): 5-43%
reduced HIV replication (intracellular p24) ([3]; 1-5μg/ml tenofovir, medium alone): 65-91%
HIV production (p24+) [7, 8]: 55-60%
HIV production (p24+) ([7]; medium alone): 15-16 % p24+

COc1cc2c(cc1Cc1cccc(Cl)c1F)c(=O)c(C(=O)O)cn2[C@H](CO)C(C)C [elvitegravir]
intracellular concentration in PBMC ([2]; Pt.05): undetectable
intracellular concentration in subcutaneous AT-SVF cells ([2]; Pt.05): 339 fmol/million cells

Nc1ccn([C@@H]2CS[C@H](COP(=O)(O)OP(=O)(O)OP(=O)(O)O)O2)c(=O)n1 [3TC-TP]
concentration in serum ([2]; human, in vivo): 37 ng/mL
intracellular concentration in tissues examined (tissue not specified) ([2]; human, in vivo): undetectable
intracellular concentration in visceral AT-SVF cells ([2]; human, in vivo): undetectable

Nc1nc(=O)n([C@@H]2CS[C@H](COP(=O)(O)OP(=O)(O)OP(=O)(O)O)O2)cc1F [FTC-TP]
intracellular concentration in PBMC [1]: 700-1,400 fmol/million cells
intracellular concentration in lysates of AT-SVF fractions [1]: undetectable
intracellular concentration in lysates of adipocyte fractions [1]: undetectable
concentration in serum ([2]; human, in vivo): 2,687 ng/ml
intracellular concentration in PBMC ([2]; human, in vivo): 14,682 fmol/million cells
intracellular concentration in lymph node cells ([2]; human, in vivo): 1,053 fmol/million cells
intracellular concentration in tissues examined (tissue not specified) ([2]; human, in vivo): undetectable
intracellular concentration in subcutaneous AT-SVF cells ([2]; human, in vivo, sc): 4,459 fmol/million cells
intracellular concentration in subcutaneous adipocytes ([2]; human, in vivo, sc): 11 fmol/million cells
